Converted amounts (≈) assume the structure as drawn.
Tests used:
[1] = test system: Mycobacterium tuberculosis; assay: Antimycobacterial activity against Mycobacterium tuberculosis H37Rv measured by MABA assay; assay type: functional
How it was run: (§1)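 Microplate Alamar Blue assay against replicating M. tuberculosis H37Rv or clinical isolates. MIC is the lowest concentration giving ≥90% reduction in fluorescence relative to the mean of replicate bacterium-only controls.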

[2] = test system: Mycobacterium tuberculosis; assay: Antimycobacterial activity against Mycobacterium tuberculosis 13946 clinical isolate measured by MABA assay; assay type: functional; how it was run: as §1
[3] = test system: Mycobacterium tuberculosis; assay: Antimycobacterial activity against Mycobacterium tuberculosis 14862 clinical isolate measured by MABA assay; assay type: functional; how it was run: as §1
[4] = test system: Mycobacterium tuberculosis; assay: Antimycobacterial activity against Mycobacterium tuberculosis H37Rv infected in BALB/c mouse assessed as reduction in log10 CFU in lungs at 25 mg/kg, po administered 5 times a week from day 10 to 30; assay type: functional
How it was run: (§2)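 Female SPF BALB/c mice, 18–20 g, 6 per group, aerosol-infected with M. tuberculosis H37Rv to deposit 50–100 bacilli per lung. Oral gavage in 0.5% CMC at 25 or 100 mg/kg, 5 days/week from day 10 to day 30; controls get vehicle. Lungs harvested the next day and plated on 7H11 for 3 weeks at 37 °C. Mean log10 CFU compared by Student's t test.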

[5] = Toxicity in BALB/c mouse infected with Mycobacterium tuberculosis H37Rv assessed as body weight at 25 mg/kg, po administered 5 times a week from day 10 to 30; assay type: organism-based; details: in vivo; how it was run: as §2
[6] = Cytotoxicity against African green monkey Vero cells measured by MTT assay; assay type: toxicity, cell-based; details: African green monkey (Chlorocebus sabaeus)
How it was run: (§3)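 Vero, HepG2 and mouse J774A.1 cells grown in RPMI 1640 with 10% FBS. MTT read-out in 96-well format.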

[7] = Cytotoxicity against human HepG2 cells measured by MTT assay; assay type: toxicity, cell-based; how it was run: as §3
[8] = biological target: Voltage-gated inwardly rectifying potassium channel KCNH2 (Homo sapiens, UniProt Q12809); assay: Inhibition of hERG; assay type: toxicity
How it was run: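 Electrophysiological recording of hERG current at 30, 10, 3.0, 1.0 and 0.3 µM, run in duplicate for IC50.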

[9] = Selectivity index, Ratio of IC50 for Vero cells over MIC for Mycobacterium tuberculosis H37Rv; assay type: toxicity; details: monkey
[10] = Metabolic stability in mouse hepatocytes assessed as compound remaining at 1 uM measured by LC-MS/MS analysis; assay type: ADME, cell-based, Hepatocyte; details: read-out: Stability
How it was run: (§4)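 Compound at 1 µM with hepatocytes at 1 million cells/mL final; human hepatocytes are mixed donor, mouse are male. Incubated at 37 °C in CO2 at ~100 rpm. Sampled at 0, 15, 30, 60, 90 and 120 min, quenched in ice-cold ACN/MeOH with internal standard. Parent remaining measured by LC-MS/MS.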

[11] = Metabolic stability in mouse hepatocytes assessed as half-life at 1 uM measured by LC-MS/MS analysis; assay type: ADME, cell-based, Hepatocyte; how it was run: as §4
[12] = Metabolic stability in human hepatocytes assessed as compound remaining at 1 uM measured by LC-MS/MS analysis; assay type: ADME, cell-based, Hepatocyte; details: read-out: Stability; how it was run: as §4
[13] = Metabolic stability in human hepatocytes assessed as half-life at 1 uM measured by LC-MS/MS analysis; assay type: ADME, cell-based, Hepatocyte; how it was run: as §4
[14] = Cytotoxicity against mouse J774.A1 cells measured by MTT assay; assay type: toxicity, cell-based; how it was run: as §3
J774.A1 [15] = assay: Antimycobacterial activity against Mycobacterium tuberculosis H37Rv infected in mouse J774.A1 cells assessed as change in log10 CFU at 10 ug/ml; assay type: functional; details: dose 10 µg/ml
How it was run: (§5)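 Mouse J774A.1 macrophages infected with M. tuberculosis H37Rv, test compound at final 10 or 5 µg/mL. Read-out is intracellular log10 CFU; Δlog10 CFU = untreated minus treated. Triplicates in at least three separate experiments.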

J774.A1 [16] = assay: Antimycobacterial activity against Mycobacterium tuberculosis H37Rv infected in mouse J774.A1 cells assessed as change in log10 CFU at 5 ug/ml; assay type: functional; details: dose 5 µg/ml; how it was run: as §5
[17] = test system: Mycobacterium tuberculosis; assay: Antimycobacterial activity against Mycobacterium tuberculosis H37Rv infected in BALB/c mouse assessed as reduction in log10 CFU in lungs at 100 mg/kg, po administered 5 times a week from day 10 to 30; assay type: functional; how it was run: as §2
[18] = Toxicity in BALB/c mouse infected with Mycobacterium tuberculosis H37Rv assessed as body weight at 100 mg/kg, po administered 5 times a week from day 10 to 30; assay type: organism-based; details: in vivo; how it was run: as §2

Chain of Voltage-gated inwardly rectifying potassium channel KCNH2 (Q12809 whole entry): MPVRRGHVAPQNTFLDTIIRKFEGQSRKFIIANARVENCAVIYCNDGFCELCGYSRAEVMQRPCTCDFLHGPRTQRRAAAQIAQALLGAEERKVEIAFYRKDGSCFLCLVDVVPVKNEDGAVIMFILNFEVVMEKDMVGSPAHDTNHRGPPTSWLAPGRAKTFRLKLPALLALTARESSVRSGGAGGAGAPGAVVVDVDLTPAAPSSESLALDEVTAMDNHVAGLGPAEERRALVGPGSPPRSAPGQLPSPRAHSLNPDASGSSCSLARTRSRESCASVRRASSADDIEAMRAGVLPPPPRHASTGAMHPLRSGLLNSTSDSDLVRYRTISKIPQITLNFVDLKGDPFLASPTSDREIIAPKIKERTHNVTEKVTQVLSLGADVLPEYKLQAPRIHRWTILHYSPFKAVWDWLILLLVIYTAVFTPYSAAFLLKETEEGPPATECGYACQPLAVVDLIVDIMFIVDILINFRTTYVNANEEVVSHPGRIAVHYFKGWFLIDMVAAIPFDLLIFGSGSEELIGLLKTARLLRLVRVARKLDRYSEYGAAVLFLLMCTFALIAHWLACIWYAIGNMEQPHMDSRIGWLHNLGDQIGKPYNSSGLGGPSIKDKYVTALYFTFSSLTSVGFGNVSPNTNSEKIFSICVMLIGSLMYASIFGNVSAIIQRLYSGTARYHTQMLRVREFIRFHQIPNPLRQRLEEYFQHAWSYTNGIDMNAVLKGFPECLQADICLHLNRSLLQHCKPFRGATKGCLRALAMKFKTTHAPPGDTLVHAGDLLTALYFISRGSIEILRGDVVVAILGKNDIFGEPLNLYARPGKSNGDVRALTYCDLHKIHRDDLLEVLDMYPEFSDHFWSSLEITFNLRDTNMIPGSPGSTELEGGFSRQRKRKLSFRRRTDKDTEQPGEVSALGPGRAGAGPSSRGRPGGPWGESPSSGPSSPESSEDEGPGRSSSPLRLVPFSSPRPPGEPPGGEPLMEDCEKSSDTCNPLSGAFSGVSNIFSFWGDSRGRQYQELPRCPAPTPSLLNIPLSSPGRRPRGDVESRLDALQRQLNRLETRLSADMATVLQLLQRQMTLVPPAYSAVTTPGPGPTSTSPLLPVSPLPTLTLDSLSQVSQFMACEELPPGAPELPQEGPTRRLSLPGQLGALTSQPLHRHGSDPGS

SMILES	MIC [1]	MIC [2]	MIC [3]	Activity [4]	Activity [5]	IC50 [6]	IC50 [7]	IC50 [8]	selectivity ratio [9]	remaining at 1 µM [10]	half-life at 1 µM [11]	remaining at 1 µM [12]	half-life at 1 µM [13]	IC50 [14]	Activity (J774.A1 [15])	Activity (J774.A1 [16])	Activity [17]	Activity [18]
NNC(=O)c1ccncc1 [ISONIAZID]	0.019 µg/mL (≈ 0.139 µM)	2.46 µg/mL (≈ 17.9 µM)	> 10 µg/mL	1.76 log10CFU	20.9 g													
CCOC(=O)NC(=O)c1ccsc1NC(=O)c1ccc(S(=O)(=O)N2CCCC2)cc1	< 0.016 µg/mL	0.057 µg/mL (≈ 0.126 µM)	0.03 µg/mL (≈ 0.0664 µM)			58.2 µg/mL (≈ 129 µM)	62.9 µg/mL (≈ 139 µM)	> 30 µM	> 3640	49.7%	29.7 min	42%	24 min	> 64 µg/mL	1.29 deltalog10CFU	1.19 deltalog10CFU	4.81 log10CFU	20.94 g

Source: ChEMBL document CHEMBL5154717, “Identification of thiophene-benzenesulfonamide derivatives for the treatment of multidrug-resistant tuberculosis” (Eur J Med Chem, 2022)
